Experimental data taken from ChEMBL document CHEMBL1123062, “Relationship between structure and antineoplastic activity of (arylsulfonyl)hydrazones of 4-pyridinecarboxaldehyde” (1985).

How the values were obtained:
[1] = Maximum effective daily dose required to inhibit the tumors of sarcoma 180 ascites cells; type: functional, Mus musculus
Summary of the method: (§1)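 Ascitic Sarcoma 180 or P388 leukemia carried in CDF-1 mice; recipients transplanted from donors bearing 7-day tumors. Compound given once daily for six consecutive days from 24 h after implantation, over 50–200 mg/kg per day; hydrochloride salt solutions adjusted to pH 6.5–7.0. Mice weighed; % body-weight change onset to end of therapy taken as host toxicity; maximum effective daily dose reported from survival prolongation.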

Mus musculus [2] = species: Mus musculus; assay: Ratio of average survival time of treated to control mice bearing sarcoma 180 ascites cells; type: functional
Summary of the method: (§2)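 In CDF-1 mice bearing ascitic P388 leukemia or Sarcoma 180 from 7-day donors, dosing ran once daily for six days from 24 h post-implant (range 50–200 mg/kg/day; HCl salts adjusted to pH 6.5–7.0). % T/C was the average survival time of treated over control animals × 100, reported at the maximum effective daily dose.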

[3] = Compound was evaluated for antitumor activity in mice bearing sarcoma 180 ascites cells from average survival time; type: functional, Mus musculus
Summary of the method: (§3)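 Ascites forms of Sarcoma 180 or P388 leukemia carried in CDF-1 mice. Recipients were implanted from donors with 7-day tumor growth. Compound given once daily for six consecutive days starting 24 h after implantation, with a tested range of 50–200 mg/kg per day. Hydrochloride salt solutions were adjusted to pH 6.5–7.0. Survival time was averaged, days ± SE. Body weight was tracked as a toxicity indicator.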

[4] = Compound was evaluated for average change in body weight from onset to the termination of drug therapy in mice bearing sarcoma 180 ascites cells; type: functional, Mus musculus; summary of the method: as §1
[5] = Compound was evaluated for antitumor activity in mice (control group) bearing sarcoma 180 ascites cells from average survival time; type: functional, Mus musculus; summary of the method: as §3
P388 [6] = assay: Compound was evaluated for antitumor activity in mice (control group) bearing P388 leukemic cells and average survival time; type: functional, Mus musculus; summary of the method: as §3
P388 [7] = assay: Compound was evaluated for antitumor activity in mice bearing P388 leukemic cells and average survival time; type: functional, Mus musculus; summary of the method: as §3
Mus musculus [8] = species: Mus musculus; assay: Average change in body weight from onset to the termination of drug therapy in mice bearing sarcoma 180 ascites cells; type: functional; summary of the method: as §1
P388 [9] = assay: Maximum effective daily dose required to inhibit the tumors of P388 leukemia; type: functional, Mus musculus; summary of the method: as §1
[10] = Compound was evaluated for antitumor activity in mice bearing sarcoma 180 ascites cells and average survival time; type: functional, Mus musculus; summary of the method: as §3
[11] = Compound was evaluated for antitumor activity in mice (control group) bearing sarcoma 180 ascites cells and average survival time; type: functional, Mus musculus; summary of the method: as §3
P388 [12] = assay: Compound was evaluated for antitumor activity in mice bearing P388 leukemic cells, and average change in body weight from onset to the termination of therapy; type: functional, Mus musculus; summary of the method: as §1
Mus musculus [13] = species: Mus musculus; assay: Ratio of average survival time of treated to control mice bearing P388 leukemia; type: functional; summary of the method: as §2
P388 [14] = assay: Compound was evaluated for average change in body weight from onset to the termination of drug therapy in mice bearing P388 leukemic cells; type: functional, Mus musculus; summary of the method: as §1
P388 [15] = assay: Compound was evaluated for antitumor activity in mice bearing P388 leukemic cells from average survival time; type: functional, Mus musculus; summary of the method: as §3
P388 [16] = assay: Compound was evaluated for antitumor activity in mice (control group) bearing P388 leukemic cells from average survival time; type: functional, Mus musculus; summary of the method: as §3
P388 [17] = assay: Compound was evaluated for antitumor activity in mice bearing P388 leukemic cells, and average change in body weight from onset to the termination of drug therapy; type: functional, Mus musculus; summary of the method: as §1

Row | Structure (SMILES) | Dose [1] [mg/kg] | T/C (Mus musculus [2]) [%] | Time [3] [days] | Change of weight [4] [%] | Time [5] [days] | Time (P388 [6]) [days] | Time (P388 [7]) [days] | Weight change (Mus musculus [8]) [%] | Dose (P388 [9]) [mg/kg] | Time [10] [days] | Time [11] [days] | Weight change (P388 [12]) [%] | T/C (Mus musculus [13]) [%] | Weight change (P388 [14]) [%] | Time (P388 [15]) [days] | Time (P388 [16]) [days] | Weight change (P388 [17]) [%]
1 | C/C(=N\NS(=O)(=O)c1c(C)cc(C)cc1C)c1ccncc1 | 100 | 123 | 20.6 | 3.2 | 16.8 |  |  |  |  |  |  |  |  |  |  |  | 
2 | CC(C)c1cc(C(C)C)c(S(=O)(=O)N/N=C/c2ccncc2)c(C(C)C)c1.Cl | 200 | 262 |  |  |  | 13.8 | 17 | -3.1 | 200 | 31 | 11.8 | -0.9 | 123 |  |  |  | 
3 | COc1ccc(S(=O)(=O)N/N=C/c2ccc([N+](=O)[O-])cc2)cc1.Cl | 100 | 159 |  |  |  | 14.8 | 14.6 | -19 | 200 | 23.8 | 15 |  | 99 | -5.7 |  |  | 
4 | COc1ccc(S(=O)(=O)N/N=C/c2ccncc2)cc1OC.Cl | 200 | 278 | 32.8 |  | 11.8 |  |  | -9.1 | 100 |  |  |  | 119 |  | 17.6 | 14.8 | -3
5 | Cl.O=[N+]([O-])c1ccc(/C=N/NS(=O)(=O)c2ccccc2)cc1 | 150 | 182 |  |  |  | 14.2 | 14.8 | -12.1 | 150 | 20.8 | 11.4 | -0.1 | 104 |  |  |  | 
6 | Cc1cc(C)c(S(=O)(=O)N/N=C/c2ccncc2)c(C)c1.Cl | 50 | 239 |  |  |  | 14.6 | 18.8 | -8.4 | 100 | 34 | 14.2 |  | 129 | -2.2 |  |  | 
7 | Cc1ccc(S(=O)(=O)N/N=C/c2ccc([N+](=O)[O-])cc2)cc1.Cl | 100 | 197 | 29.6 |  | 15 |  |  | -17.4 | 200 |  |  |  | 107 | -3 | 15.2 | 14.2 | 
8 | Cl.O=S(=O)(N/N=C/c1ccncc1)c1ccccc1 | 100 | 225 |  |  |  |  |  | -8.6 | 150 | 32 | 14.2 |  | 123 | -3.1 | 18 | 14.6 | 
